The subject of data set [1] is Rattus norvegicus. The data set is described as follows: Gastrointestinal toxicity in Wistar rat assessed as appearance ulcer area of <1 mm diameter at 100 mg/kg, po administered as single dose after 6 hrs by Vernier caliper. Also noted: dose 100 mg/kg, route oral. The settings on record: in vivo. In kind it is organism-based. In a few lines: (§1)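 Male Wistar rats (150-200 g), n = 6 per group, fasted 18 h with water available. Single oral dose of 100 mg/kg. Killed under ether 6 h after dosing; stomach opened along the greater curvature, washed and examined. Lesion lengths measured by Vernier caliper and graded I (<1 mm), II (1-3 mm) or III (>3 mm). UI = 1×(I) + 2×(II) + 3×(III), averaged over six animals.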

Data set [2] has as its system Rattus norvegicus. The data set is described as follows: Gastrointestinal toxicity in Wistar rat assessed as ulcerogenic index at 100 mg/kg, po administered as single dose. The class given is organism-based. The settings on record: in vivo. Also on record: dose 100 mg/kg, route oral. In outline:
as §1

Data set [3] has as its system Rattus norvegicus. The data set is described as follows: Antiinflammatory activity in Wistar rat assessed as inhibition of carrageenan-induced paw edema at 100 mg/kg, po administered 1 hr before carrageenan challenge measured after 3 hrs by plethysmograph relative to control. The class given is functional. In outline: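 Male Wistar rats (150-200 g). Carrageenan 1% (0.1 mL) injected subplantar into left paw under light ether anaesthesia; test compound 100 mg/kg po given 1 h before. Paw volume read by plethysmograph 3 h after carrageenan. % inhibition = (carrageenan − test)/(carrageenan − normal) × 100. Groups: normal control, carrageenan, carrageenan plus treatment.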
(In general: Carrageenan injected into the paw causes an acute inflammation.)

Data set [4] can be described thus: Partition coefficient, log P of the compound in n-octanol-phosphate buffer at pH 7.4 by HPLC analysis. In kind it is physicochemical. In outline: (§2)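 Shake-flask method at 25 °C. 1-octanol and aqueous buffer (0.2 M phosphate pH 7.4 or 0.1 M citric acid pH 3.0) pre-saturated with each other for 24 h. Compound shaken in 5 mL each phase for 60 min at 400 rpm, then centrifuged at 3500 rpm for 5 min. Both phases quantified by HPLC at 254 nm. log P = log(octanol/water concentration). Run in triplicate.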

Data set [5] in a line: Partition coefficient, log P of the compound in 1-octanol-citric acid buffer at pH 3 by HPLC analysis. The class given is physicochemical. In outline: as §2
A short description of data set [6]: Aqueous solubility of the compound in 0.2 M hydrochloric acid buffer at pH 1 after 4 hrs by HPLC analysis. The class given is physicochemical. In outline: (§3)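 5 mg compound in 10 mL buffer, shaken at 400 rpm for 4 h at 40 °C. Then passed through a 0.20 μm membrane filter. Filtrate quantified by HPLC at 254 nm for both solubility and hydrolysis to parent. Detection limits estimated by HPLC.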

Data set [7] in a line: Aqueous solubility of the compound in 0.1 M citric acid buffer at pH 3 after 4 hrs by HPLC analysis. In kind it is physicochemical. In outline: as §3
Data set [8] in a line: Aqueous solubility of the compound in 0.1 M phosphate buffer at pH 5.2 after 4 hrs by HPLC analysis. The class given is physicochemical. In a few lines: as §3
Data set [9] is described as follows: Aqueous solubility of the compound in 0.2 M phosphate buffer at pH 7.4 after 4 hrs by HPLC analysis. In kind it is physicochemical. In a few lines: as §3
A short description of data set [10]: Aqueous solubility of the compound in 0.1 M boric acid buffer at pH 9 after 4 hrs by HPLC analysis. The class given is physicochemical. In outline:
as §3

A short description of data set [11]: Chemical stability of the compound at 0.2 M hydrochloric acid buffer assessed as hydrolysis to parent compound at pH 1 after 4 hrs by HPLC analysis. The settings on record: pH 1, 4 h. The class given is physicochemical. In a few lines:
as §3

Data set [12] can be described thus: Chemical stability of the compound at 0.1 M citric acid buffer assessed as hydrolysis to parent compound at pH 3 after 4 hrs by HPLC analysis. The class given is physicochemical. The settings on record: pH 3, 4 h. In a few lines: as §3
A short description of data set [13]: Chemical stability of the compound at 0.1 M phosphate buffer assessed as hydrolysis to parent compound at pH 5.2 after 4 hrs by HPLC analysis. The settings on record: pH 5.2, 4 h. The class given is physicochemical. In a few lines:
as §3

A short description of data set [14]: Chemical stability of the compound at 0.2 M phosphate buffer assessed as hydrolysis to parent compound at pH 7.4 after 4 hrs by HPLC analysis. The class given is physicochemical. The settings on record: pH 7.4, 4 h. In a few lines: as §3
Data set [15] can be described thus: Chemical stability of the compound at 0.1 M boric acid buffer assessed as hydrolysis to parent compound at pH 9 after 4 hrs by HPLC analysis. The class given is physicochemical. The settings on record: pH 9, 4 h. In outline:
as §3

A short description of data set [16]: Metabolic stability in rat liver microsomes assessed as compound remaining at 5 mM after 30 mins by HPLC analysis. The settings on record: read-out: Stability. In kind it is ADME, Microsome. A general note: Liver microsomes are a subcellular fraction often used to study metabolism.
The nature of data set [17]: Metabolic stability in rat liver microsomes assessed as compound remaining at 5 mM after 60 mins by HPLC analysis. In kind it is ADME, Microsome. The settings on record: read-out: Stability.
A short description of data set [18]: Metabolic stability in rat plasma assessed as compound remaining at 5 mM after 60 mins by HPLC analysis. The class given is ADME, cell-free. The settings on record: read-out: Stability.
The test system of data set [19] is Rattus norvegicus. Put plainly: Gastrointestinal toxicity in Wistar rat assessed as appearance ulcer area of 1 to 3 mm diameter at 100 mg/kg, po administered as single dose after 6 hrs by Vernier caliper. Also on record: dose 100 mg/kg, route oral. The class given is organism-based. The settings on record: in vivo. In a few lines: as §1
The test system of data set [20] is Rattus norvegicus. Put plainly: Gastrointestinal toxicity in Wistar rat assessed as appearance ulcer area of >3 mm diameter at 100 mg/kg, po administered as single dose after 6 hrs by Vernier caliper. In kind it is organism-based. Also on record: dose 100 mg/kg, route oral. The settings on record: in vivo. In a few lines: as §1

The term inhibition in vivo denotes how much of the control response was suppressed. Usually logD stands for lipophilicity at a set pH, counting ionised and neutral species. Higher therefore signals higher lipophilicity. In general, solubility refers to the dissolved amount per volume that the medium holds. The low end stands for a poorly soluble substance, the high end for a readily soluble substance. Regarding `COc1ccc2c(c1)c(CC(=O)OCOC(=O)C(C)(C)C)c(C)n2C(=O)c1ccc(Cl)cc1`, the Activity in [1] turned out to be 100%. In addition, the UI in data set [2] amounted to 19. Further, in data set [3], the inhibition in vivo at 100 mg/kg was 48.4%. Besides, the log distribution coefficient (logD) in data set [4] is 4.7; in data set [5], 4.6. Moreover, the solubility at 4 h in data set [6], in data set [7], in [8], in data set [9] and in data set [10] was less than 0.084 µg/mL each time. In addition, the Stability in data set [11] was determined as 0.021 µg/mL; in data set [12], 0.0075 µg/mL; in data set [13], 0.1525 µg/mL; in data set [14], 0.294 µg/mL; in data set [15], 2.187 µg/mL. In data set [16], the remaining at 0.5 h came out at 0%. In addition, the remaining at 1 h in data set [17] and in data set [18] was 0% throughout.

For the compound `COc1ccc2c(c1)c(CC(=O)OCOC(=O)OC(C)C)c(C)n2C(=O)c1ccc(Cl)cc1`, the Activity in data set [1] was 86.3%; in data set [19], 5.9%; in data set [20], 7.8%. The UI in [2] is 62. Besides, in [3], the inhibition in vivo at 100 mg/kg was determined as 45.2%. Also, the log distribution coefficient (logD) in data set [4] came to 5; in data set [5], 5.1. Also, the solubility at 4 h in data set [6], in [7], in [8], in data set [9] and in data set [10] was less than 0.119 µg/mL throughout. For the same compound, the Stability stood at 0.01 µg/mL in data set [11]; 0.00539 µg/mL in [12]; 0.01379 µg/mL in data set [13]; 0.01332 µg/mL in [14]; 0.2461 µg/mL in data set [15].

For `COc1ccc2c(c1)c(CC(=O)OCCOC(C)=O)c(C)n2C(=O)c1ccc(Cl)cc1`, the UI in data set [2] turned out to be 0. In [3], the inhibition in vivo at 100 mg/kg worked out at 44.4%. In addition, the log distribution coefficient (logD) in [4] came to 3.5; in data set [5] it was 4.2. In addition, the solubility at 4 h in data set [6], in data set [7], in data set [8], in [9] and in [10] was less than 0.111 µg/mL in each case. The Stability in data set [11] was determined as 0.0103 µg/mL; in data set [12], 0.0092 µg/mL; in [13] it was 0.0197 µg/mL; in data set [14], 0.0093 µg/mL; in data set [15], 0.369 µg/mL. For the same compound, the remaining at 0.5 h in data set [16] turned out to be 1.14%. The remaining at 1 h in data set [17] and in data set [18] was 0% in each case.

As to `COc1ccc2c(c1)c(CC(=O)OCc1oc(=O)oc1C)c(C)n2C(=O)c1ccc(Cl)cc1`, the UI in data set [2] is given as 0. In addition, the inhibition in vivo at 100 mg/kg in data set [3] came out at 12.1%. For the same compound, the log distribution coefficient (logD) came out at 2.9 in data set [4] and 4.5 in [5]. For the same compound, the solubility at 4 h in data set [6], in data set [7], in data set [8], in [9] and in data set [10] was less than 0.0638 µg/mL throughout. The Stability was found to be 0.0191 µg/mL in data set [11]; 0.0134 µg/mL in data set [12]; 0.0244 µg/mL in [13]; 0.0101 µg/mL in [14]; 0.5106 µg/mL in [15].

For the compound `COc1ccc2c(c1)c(CC(=O)O)c(C)n2C(=O)c1ccc(Cl)cc1` [INDOMETHACIN], the Activity in data set [1] is recorded as 90.2%; in [19], 4.9%; in data set [20], 4.9%. Besides, the UI in data set [2] amounted to 47. The inhibition in vivo at 100 mg/kg in data set [3] is 48.4%. Besides, in data set [5], the logD is 4.2. Further, the remaining at 0.5 h in data set [16] amounted to 90.3%. Further, the remaining at 1 h in [17] stood at 80.2%; in data set [18], 97.1%.
